The list is not random: actives were taken first. Their share in the collection is about 4.1%.
KCNK9 block: blocks the human KCNK9 two-pore domain potassium channel. HEK293 KCNK9, FluxOR thallium flux fluorescence; hits give low values. B-score at 10 µM. actives 1.2% (n = 310,000);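 active means ratio B-score over 3 SD below the library mean, with starting fluorescence within 5 SD of its mean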;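 further: negative B-score means less thallium flux so channel inhibition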
hERG protect: hERG (human) protection from proarrhythmic block; Q12809; activation (rescue from dofetilide block), less the hit threshold, % at 10 µM; actives 0.51% (n = 310,000); CHO-hERG, FluxOR thallium flux, dofetilide IC70 present;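 active means activation above the mean of controls blocked by dofetilide plus 5 SD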;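 further: thallium influx through hERG after potassium depolarization seen as dye fluorescence rise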
KCNK3 inh: human KCNK3 channel inhibition, primary screen. O14649. CHO-KCNK3 thallium flux, FluxOR fluorescence; hits give low values. B-score at 10 µM. actives 0.84% (n = 340,000). AID 602410;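 active means B-score under library mean minus 4 SD, starting fluorescence ratio at most library mean plus 5 SD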;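 further: more negative B-score means stronger inhibition of thallium flux through KCNK3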
KCNQ1 act: human KCNQ1 channel potentiation or activation; P51787; CHO-K1 KCNQ1, thallium flux FluxOR fluorescence; hits give high values; B-score at 10 µM; actives 0.35% (n = 310,000); AID 2648;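 active means fluorescence ratio B-score, a plate-corrected score, at least three library SD, with initial intensity B-score within 5 SD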
Target sequence (P51787 whole entry, looked up): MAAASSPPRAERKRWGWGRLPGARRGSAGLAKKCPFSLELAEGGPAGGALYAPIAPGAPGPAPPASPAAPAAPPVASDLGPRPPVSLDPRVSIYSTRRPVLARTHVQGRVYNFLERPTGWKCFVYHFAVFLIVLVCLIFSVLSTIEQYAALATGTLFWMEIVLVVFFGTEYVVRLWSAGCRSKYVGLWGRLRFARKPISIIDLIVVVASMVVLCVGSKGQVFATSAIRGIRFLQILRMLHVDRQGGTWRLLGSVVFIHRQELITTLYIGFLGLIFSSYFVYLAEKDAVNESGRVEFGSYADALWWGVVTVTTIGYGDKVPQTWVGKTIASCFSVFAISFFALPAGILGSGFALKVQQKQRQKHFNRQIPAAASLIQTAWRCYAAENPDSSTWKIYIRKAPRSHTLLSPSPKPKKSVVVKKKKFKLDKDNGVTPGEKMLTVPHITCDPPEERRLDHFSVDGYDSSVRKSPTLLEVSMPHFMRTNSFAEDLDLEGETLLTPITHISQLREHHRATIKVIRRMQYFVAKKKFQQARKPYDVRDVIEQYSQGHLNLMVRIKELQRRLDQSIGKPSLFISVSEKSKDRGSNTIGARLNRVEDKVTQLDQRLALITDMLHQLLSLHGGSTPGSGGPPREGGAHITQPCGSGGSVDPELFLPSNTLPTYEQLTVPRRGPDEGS
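assay system = KCNQ1-transfected CHO-K1 cells | medium = assay buffer with matched DMSO | probe or stimulus = depolarizing K+/Tl+ stimulus, K2SO4 and Tl2SO4 each 12.5 mM in 5x stock | dosing = single dose | incubation = dye 90 min, compound 20 min, room temperature | detection = kinetic FluxOR fluorescence, 10 s baseline plus 110 s post-stimulus | evaluation = ratio B score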
KCC2 mod: modulates chloride dependent transport by human KCC2 | KCC2 cells, thallium flux FluoZin-2 fluorescence | B-score of Tl+ flux slope (higher = more flux/activation; lower = inhibition) at 10 µM | actives 2.2% (n = 190,000) | AID 1456;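 active means thallium flux slope and its plate-corrected score both differing from the plate sample mean at a set confidence after two filtering rounds, in either direction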;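 further: slope of fluorescence scaled to starting intensity during 10 to 20 s after thallium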
KCNQ1 inh: blocks the human KCNQ1 potassium channel. actives 1.3% (n = 310,000). P51787. CHO-K1 KCNQ1, FluxOR thallium flux fluorescence; hits give high values. B-score at 10 µM. AID 2642;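 active means compounds whose thallium flux B-score, printed positive for inhibition, exceeds three library SD while starting fluorescence stays within three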;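 further: channel opened by potassium depolarization with thallium stimulus after 20 min compound exposure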
KCC2 secondary: KCC2 (human) modulation, secondary assay; actives 15% (n = 3,700); shares compounds with KCC2 mod; AID 1713; HEK293-KCC2, thallium flux, FluoZin2 fluorescence; hits give high values; normalised thallium flux (F/F0 slope) at 10 µM;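 active means thallium flux slope above the same plate's solvent-only control mean plus 3 SD; inconclusive means the two replicate wells disagree; inactive means no significant difference from solvent-only control wells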
KCC2 bumet counter: bumetanide-insensitive thallium flux in KCC2 cells with ouabain, counter-screen; shares compounds with KCC2 mod; HEK293-KCC2 + bumetanide/ouabain, thallium flux FluoZin2; hits give high values; normalized thallium flux at 10 µM; actives 49% (n = 3,700); AID 1714;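 active means thallium entry rate above the same plate's blocked-transporter control wells by more than 3 SD; inconclusive means the two repeat wells disagree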;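 further: raw slope of fluorescence over initial fluorescence between 10 and 20 s after thallium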
KCC2 secondary2: KCC2 (human) modulation, second secondary assay. normalized thallium flux at 10 µM. AID 1715. shares compounds with KCC2 mod. actives 23% (n = 3,700). HEK293-KCC2, thallium flux FluoZin2 fluorescence; actives lie on both sides; F/F0 rise rate, 10–20 s post-thallium;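 active means thallium flux slope more than 3 SD above or below the plate's solvent-only control mean, mostly below; inconclusive means the two repeat wells disagreed; inactive means no significant shift from solvent-only controls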;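 further: raw slope with 0.1% DMSO as baseline and bumetanide as block control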
HEK counter1: counter-screen for KCC2 modulators: effect in parental HEK293 cells. thallium flux rate (normalised fluorescence) at 10 µM. shares compounds with KCC2 mod. actives 46% (n = 3,700). thallium flux FluoZin2, ouabain; baseline-ratio fluorescence slope, 10–20 s after thallium. AID 1716;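 active means thallium flux rate significantly above the same plate's solvent-only control wells, beyond their mean plus 3 SD; inconclusive means the two replicate wells gave conflicting results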
KCC2 retest ouab: KCC2 (human) modulation, ouabain retest; actives 48% (n = 3,700); shares compounds with KCC2 mod; HEK293-KCC2, thallium flux FluoZin2 fluorescence; bidirectional: low = inhibitor, high = activator; raw Tl+ flux slope (below DMSO = inhibition, above = activation) at 10 µM;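 active means thallium flux slope beyond 3 SD from same-plate DMSO control mean in most replicates, usually higher, sometimes lower; inconclusive means repeat tests gave conflicting results; inactive means no significant difference from controls in most replicates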;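 further: slope of initial-normalized fluorescence between seconds 10 and 20 after thallium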
HEK counter2: counter-screen for KCC2 modulators: effect in parental HEK293 cells; thallium flux FluoZin-2 fluorescence slope; actives 33% (n = 3,700); AID 1718; thallium flux slope at 10 µM; shares compounds with KCC2 mod;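 active means thallium flux slope above the same plate's solvent-control mean plus 3 SD in both duplicate wells; inconclusive means duplicate wells that disagreed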;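 further: run without ouabain in cells lacking the KCC2 cotransporter; slope of fluorescence scaled to its starting value between 10 and 20 s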
* hit, by the source's call; i = inactive; ? = inconclusive; · = no result given.

SMILES | KCNK9 block | hERG protect | KCNK3 inh | KCNQ1 act | KCC2 mod | KCNQ1 inh | KCC2 secondary | KCC2 bumet counter | KCC2 secondary2 | HEK counter1 | KCC2 retest ouab | HEK counter2
C=CCSc1n[nH]c2nc3c(c(=O)n12)C1(CCCC1)Cc1ccccc1-3 | · | · | i | · | · | · | 0.0082 | ? | 0.034 | ? | 0.019 | 0.01
O=C1N(Cc2cccc(Cl)c2)C[C@@H]2C[C@@H](c3cccc4ncccc34)N3CCC[C@@]123 | i | -13 | i | i | · | i | 0.0098 | 0.0052 | 0.036 | 0.0035 | 0.019 | 0.011
CNC(=S)N=Nc1c(O)[nH]c2ccccc12 | i | -10 | i | i | 4.1* | i | 0.011 | 0.021* | 0.034 | 0.011* | 0.024 | 0.012*
CC(OC(=O)CCN1C(=O)C2CC=CCC2C1=O)C(=O)Nc1ccc(F)cc1 (configuration not stated) | · | · | i | · | · | · | · | · | · | · | · | ·
CC1CCCN(C(=O)c2cccc(S(=O)(=O)Nc3cc(C(F)(F)F)ccc3Cl)c2)C1 (configuration not stated) | i | -7 | i | i | -3.7* | i | 0.0078 | 0.0051 | 0.033 | 0.0076 | 0.015* | 0.011
CC(=O)c1c(C)[nH]c(C(=O)OCC(=O)N2CC(C)OC(C)C2)c1C (configuration not stated) | i | -11 | i | i | · | i | · | · | · | · | · | ·
O=C(NCc1ccco1)c1ccc(Br)c(S(=O)(=O)N2CCCCC2)c1 | i | -3 | i | i | · | i | 0.0068 | 0.0037 | ? | 0.0071 | 0.016 | 0.0093
O=C(O)c1ccc(C[n+]2c(-c3ccccc3)csc2Nc2ccccc2)cc1 | i | -8 | i | i | -3.6* | i | 0.0088 | ? | 0.031 | 0.0073 | 0.016* | 0.01
O=C(Cn1cnc2c(nnn2-c2ccccc2)c1=O)NCCc1ccccc1 | i | -6 | i | i | -4.3* | i | 0.007 | 0.0051 | 0.023* | 0.0073 | 0.014* | 0.01
O=C(NC(=S)N1CCN(C/C=C/c2ccccc2)CC1)c1ccc(F)cc1 | i | 1 | i | 8* | 151* | i | 0.0099* | 0.13* | 0.11* | 0.11* | 0.12* | 0.11*
CC1CC(C)CN(C(=O)CCCn2c(=S)[nH]c3ccccc3c2=O)C1 (configuration not stated) | i | -13 | i | i | 5.4* | i | 0.0054 | 0.029* | 0.035 | 0.011* | ? | ?
CC(C)c1ccc(OCC(=O)Nc2cccc(C(=O)Nc3ccccc3C(=O)O)c2)cc1 | i | -21 | i | i | -5* | i | 0.0082 | 0.0055 | 0.033 | 0.0057* | 0.016* | 0.0097
O=C1C2CCCN2C(c2ccccc2F)N1c1cccc(Cl)c1 (configuration not stated) | i | -4 | i | i | -3.7* | i | 0.0073 | ? | 0.031 | ? | 0.02 | 0.012
COc1cc(NC(=O)CSc2nc3c(c(=O)n(C)c(=O)n3C)n2C)cc(OC)c1 | i | -4 | i | i | · | i | · | · | · | · | · | ·
CC(C)n1c(CSCc2ccc(Cl)cc2Cl)n[nH]c1=S | i | -6 | i | i | 9.3* | i | 0.01 | 0.083* | 0.034 | 0.028* | 0.053* | 0.013*
COC(=O)C(Cc1ccc(OC(=O)c2ccc(Cl)cc2)cc1)N1Cc2ccccc2C1=O (configuration not stated) | i | -19 | i | i | 0.24 | i | · | · | · | · | · | ·
CCCOc1ccc(NC(=O)c2c(-c3ccccc3)noc2C)cc1 | i | 1 | i | i | 0.17 | i | · | · | · | · | · | ·
CCOc1ccc(N(CC(=O)Nc2cccc(F)c2)S(=O)(=O)c2c(C)noc2C)cc1 | i | -5 | i | i | 1.8 | i | · | · | · | · | · | ·
O=[N+]([O-])c1ccc(O)c(C=Nc2ccc3nc(-c4ccccc4)[nH]c3c2)c1 | i | -2 | i | i | 0.4 | i | · | · | · | · | · | ·
Cc1nc2nc(-c3ccc(Cl)cc3)cn2nc1C | i | -3 | i | i | · | i | 0.0086 | 0.0057 | 0.031 | 0.0087 | 0.019 | 0.012
CCOc1ccc(/C=N/n2cc(-c3ccccc3)[nH]c2=S)cc1 | i | -10 | i | i | 28* | i | ? | 0.057* | 0.033 | 0.026* | 0.053* | 0.012*
O=C(NCc1cccc2ccsc12)c1cccs1 | · | · | i | · | · | · | · | · | · | · | · | ·
Cc1ccc(C(=O)NC(=S)NCc2ccco2)cc1 | i | -4 | i | i | 19* | i | 0.014* | 0.022* | 0.035 | 0.027* | 0.029* | 0.016*
CCn1c(=S)[nH]c2cc(Cl)ccc21 | i | -1 | i | i | 10* | i | ? | 0.024* | ? | 0.022* | 0.031* | 0.019*
CC(C)NS(=O)(=O)c1ccc(NC(=O)C(C)OC(=O)CCC(=O)c2cccs2)cc1 (configuration not stated) | · | · | i | · | · | · | · | · | · | · | · | ·
SMILES | KCNK9 block | hERG protect | KCNK3 inh | KCNQ1 act | KCC2 mod | KCNQ1 inh | KCC2 secondary | KCC2 bumet counter | KCC2 secondary2 | HEK counter1 | KCC2 retest ouab | HEK counter2
CC1(CCc2ccccc2)NC(=O)N(Cc2nnc(-c3ccccc3Br)o2)C1=O (configuration not stated) | i | -2 | i | i | · | i | 0.0071 | 0.0044 | 0.024* | 0.0074 | 0.016* | 0.01
CCOC(=O)N1CCN(C(=O)c2cccc(-n3c(=S)[nH]c4cc(Cl)ccc4c3=O)c2)CC1 | i | -8 | i | i | · | i | 0.0071 | 0.012* | ? | 0.017* | 0.025* | 0.02*
COc1ccc(C)cc1NS(=O)(=O)c1cccc2nonc12 | i | -14 | i | i | 6.5* | i | 0.011 | 0.019* | 0.033 | 0.0075 | 0.027 | ?
O=C(Cn1cnc2c(nnn2Cc2ccccc2)c1=O)N1CCCc2ccccc21 | i | -10 | i | i | -4.5* | i | 0.0067 | 0.0051 | 0.022* | 0.008 | ? | 0.011
Cc1ccc(Cn2c(SC(C)C(N)=O)nc3ccccc3c2=O)cc1 (configuration not stated) | i | -3 | i | i | 8.6* | i | 0.0061 | 0.022* | 0.036 | 0.015* | 0.03* | 0.018*
O=C(c1ccc(Cl)cc1)c1cnc2ccccn12 | i | -6 | i | i | -3.4* | i | 0.007 | 0.0046 | 0.03 | 0.008 | 0.018 | 0.01
CCC(=O)Nc1sc(Cc2ccc3c(c2)OCO3)c(C)c1C(N)=O | i | -9 | i | i | -0.34 | i | · | · | · | · | · | ·
COc1ccc(-c2oc3cccnc3c2/C=C/c2ccc(OC)c(OC)c2)cc1 | i | -11 | i | i | · | i | · | · | · | · | · | ·

High-throughput results (PubChem BioAssay)
